ChEMBL document CHEMBL4673250, “Analogs of nitrofuran antibiotics are potent GroEL/ES inhibitor pro-drugs” (Bioorg Med Chem, 2020)
Activity calls are given as the source filed them. The rule behind the calls is not given here.

What was measured:
[1] = Selectivity index, ratio of CC50 for human FHC cells to EC50 for Escherichia coli; assay type: toxicity; settings: read-out: Ratio CC50/EC50
Enterococcus faecium = assay: Antibacterial activity against Enterococcus faecium ATCC 19434 assessed as reduction in bacterial growth by serial dilution method; assay type: functional, organism-based
Pseudomonas aeruginosa = assay: Antibacterial activity against Pseudomonas aeruginosa ATCC 10145 assessed as reduction in bacterial growth by serial dilution method; assay type: functional, organism-based
Acinetobacter baumannii = assay: Antibacterial activity against Acinetobacter baumannii ATCC 19606 assessed as reduction in bacterial growth by serial dilution method; assay type: functional, organism-based; settings: ATCC 19606 = CIP 70.34 = JCM 6841
Klebsiella pneumoniae = assay: Antibacterial activity against Klebsiella pneumoniae ATCC 13883 assessed as reduction in bacterial growth by serial dilution method; assay type: functional, organism-based
Escherichia coli [2] = assay: Antibacterial activity against Escherichia coli harbouring NfsA and NfsB mutant assessed as reduction in bacterial growth measured for 12 day serial passage incubated for 24 hrs by serial dilution method; assay type: functional, organism-based
Procedure, shortened: (§1)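 NEB 5-alpha E. coli (DH5α derivative); 12-day liquid-culture serial passage. Dilute culture (OD600 = 0.01) grown 24 h with inhibitors in dose-response, in duplicate. EC50 taken from OD600 readings. Each day, bacteria were sub-cultured from the well with the highest inhibitor concentration still reaching OD600 > 0.2. Resistant strains were retested in a follow-up 24 h proliferation assay after 4×12 h passages without inhibitor, and were cross-tested against the other inhibitors.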

[3] = Cytotoxicity against human FHs74Int cells assessed as reduction in cell viability incubated for 48 hrs by alamar blue assay; assay type: cell-based
Procedure, shortened: (§2)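 Alamar Blue viability: cells grown to ~80–90% confluency, seeded 1,500 per well and cultured 24 h without compound, then compound added for a further 48 h; resazurin reagent added and fluorescence monitored over time.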

E. coli GroEL/ES [4] = target: T1, E. coli GroEL/ES (Escherichia coli, UniProt P0A6F5); assay: Inhibition of Escherichia coli GroEL/ES-mediated refolding of the denatured malate dehydrogenase; assay type: protein-complex assay
Procedure, shortened: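 E. coli GroEL/ES-mediated refolding of denatured MDH as the reporter enzyme. IC50 values are averages from at least four replicates. […] GroEL tetradecamer is present at 50 nM during the refolding cycle. DMSO serves as the negative control.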

FHC = assay: Cytotoxicity against human FHC cells assessed as reduction in cell viability incubated for 48 hrs by alamar blue assay; assay type: cell-based; procedure, shortened: as §2
E. coli GroEL/ES [5] = target: T1, E. coli GroEL/ES; assay: Inhibition of Escherichia coli GroEL/ES-mediated refolding of the denatured malate dehydrogenase in presence of Escherichia coli type 1 NfsB nitroreductase; assay type: protein-complex assay
Procedure, shortened: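 GroEL/ES-dMDH refolding with 10 µg/mL E. coli NfsB added to the initial GroEL/ES-dMDH mix. After compound stamping, NADH (2.4 mM stock) is added and the mix is incubated 10 min at 37°C to bioactivate nitrofurans. Compounds during the refolding cycle span 83 µM to 38 nM (3-fold series).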

[6] = Selectivity index, ratio of CC50 for human FHs 74 cells to EC50 for Escherichia coli; assay type: toxicity; settings: read-out: Ratio CC50/EC50
Staphylococcus aureus = assay: Antibacterial activity against Staphylococcus aureus ATCC 25923 assessed as reduction in bacterial growth by serial dilution method; assay type: functional, organism-based
Enterobacter cloacae = assay: Antibacterial activity against Enterobacter cloacae ATCC 13047 assessed as reduction in bacterial growth by serial dilution method; assay type: functional, organism-based
Escherichia coli [7] = assay: Antibacterial activity against Escherichia coli assessed as reduction in bacterial growth measured for 12 day serial passage incubated for 24 hrs by serial dilution method; assay type: functional, organism-based; procedure, shortened: as §1
Escherichia coli [8] = assay: Antibacterial activity against Nitrofurantoin-resistant Escherichia coli assessed as reduction in bacterial growth measured for 12 day serial passage incubated for 24 hrs by serial dilution method; assay type: functional, organism-based; procedure, shortened: as §1
Escherichia coli [9] = assay: Antibacterial activity against 5-chloro-N-[(5-nitro-2-furyl)methyleneamino]thiophene-2-carboxamide-resistant Escherichia coli assessed as reduction in bacterial growth measured for 12 day serial passage incubated for 24 hrs by serial dilution method; assay type: functional, organism-based; procedure, shortened: as §1
Escherichia coli [10] = assay: Antibacterial activity against Nifuroxazide-resistant Escherichia coli assessed as reduction in bacterial growth measured for 12 day serial passage incubated for 24 hrs by serial dilution method; assay type: functional, organism-based; procedure, shortened: as §1
Escherichia coli [11] = assay: Antibacterial activity against Escherichia coli assessed as reduction in bacterial growth by serial dilution method; assay type: functional, organism-based
Procedure, shortened: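 Liquid-culture proliferation in media supplemented with physiological free calcium and magnesium; cultures started at OD600 = 0.01, exposed to 8-point 3-fold dilution series (100 μM to 46 nM), grown to mid-log phase (OD600 ~0.4–0.6), then final OD600 read. E. coli strain NEB 5-alpha (DH5α derivative).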

T1 sequence (P0A6F5 whole entry, looked up): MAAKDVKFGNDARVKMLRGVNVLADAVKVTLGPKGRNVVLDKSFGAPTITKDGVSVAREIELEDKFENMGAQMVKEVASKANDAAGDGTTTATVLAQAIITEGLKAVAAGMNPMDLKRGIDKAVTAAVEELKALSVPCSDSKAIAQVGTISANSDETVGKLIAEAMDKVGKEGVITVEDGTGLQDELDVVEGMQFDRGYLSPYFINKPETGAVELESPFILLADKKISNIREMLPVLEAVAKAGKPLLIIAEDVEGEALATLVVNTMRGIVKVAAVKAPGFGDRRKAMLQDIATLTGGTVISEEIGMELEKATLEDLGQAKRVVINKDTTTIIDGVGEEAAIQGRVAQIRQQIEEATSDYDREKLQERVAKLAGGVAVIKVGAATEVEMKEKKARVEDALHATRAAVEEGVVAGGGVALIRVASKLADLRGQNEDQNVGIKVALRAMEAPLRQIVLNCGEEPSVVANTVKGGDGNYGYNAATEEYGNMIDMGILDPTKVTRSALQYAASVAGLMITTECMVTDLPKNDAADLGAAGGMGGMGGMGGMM

Question: What does the source list for `O=C(N/N=C/c1ccc([N+](=O)[O-])o1)c1ccc(Cl)s1`?
Answer: selectivity ratio [1]: 119; EC50 (Enterococcus faecium): 12 µM; EC50 (Pseudomonas aeruginosa): > 100 µM; EC50 (Acinetobacter baumannii): 72 µM; EC50 (Klebsiella pneumoniae): 19 µM; Activity (Escherichia coli [2]): inactive; CC50 [3]: 85 µM; IC50 (E. coli GroEL/ES [4]): 88 µM; CC50 (FHC): 53 µM; IC50 (E. coli GroEL/ES [5]): 3.2 µM; selectivity ratio [6]: 190; EC50 (Staphylococcus aureus): 3 µM; EC50 (Enterobacter cloacae): 49 µM; EC50 (Escherichia coli [7]): 20 µM; Activity (Escherichia coli [8]): Active; Activity (Escherichia coli [9]): inactive; Activity (Escherichia coli [10]): Active; EC50 (Escherichia coli [11]): 0.45 µM

Question: Which results are given for `O=C1CN(/N=C/c2ccc([N+](=O)[O-])o2)C(=O)N1` [NITROFURANTOIN]?
Answer: EC50 (Enterococcus faecium): 38 µM; EC50 (Pseudomonas aeruginosa): > 100 µM; EC50 (Acinetobacter baumannii): > 100 µM; EC50 (Klebsiella pneumoniae): 40 µM; Activity (Escherichia coli [2]): inactive; CC50 [3]: > 100 µM; IC50 (E. coli GroEL/ES [4]): > 100 µM; CC50 (FHC): > 100 µM; IC50 (E. coli GroEL/ES [5]): 84 µM; EC50 (Staphylococcus aureus): 27 µM; EC50 (Enterobacter cloacae): 36 µM; EC50 (Escherichia coli [7]): 20 µM; Activity (Escherichia coli [8]): inactive; Activity (Escherichia coli [9]): inactive; Activity (Escherichia coli [10]): inactive; EC50 (Escherichia coli [11]): 0.69 µM

Question: For `O=C(N/N=C/c1ccc([N+](=O)[O-])o1)c1ccc(O)cc1` [NIFUROXAZIDE], which selectivity ratio [1] is on record?
Answer: Its selectivity ratio is 70.

Question: What about the EC50 (Enterococcus faecium) of the same molecule?
Answer: Its EC50 is 8.1 µM.

Question: What about the EC50 (Pseudomonas aeruginosa) of the same molecule?
Answer: The EC50 was greater than 100 µM.

Question: And the EC50 (Acinetobacter baumannii)?
Answer: Its EC50 is greater than 100 µM.

Question: What about the EC50 (Klebsiella pneumoniae) of the same molecule?
Answer: The EC50 was 37 µM.

Question: What about the Activity (Escherichia coli [2]) of the same molecule?
Answer: Its Activity is “inactive”.

Question: What about the CC50 [3] of the same molecule?
Answer: The CC50 was 79 µM.

Question: And the IC50 (E. coli GroEL/ES [4])?
Answer: The IC50 was greater than 100 µM.

Question: What about the CC50 (FHC) of the same molecule?
Answer: The CC50 was 61 µM.

Question: And the IC50 (E. coli GroEL/ES [5])?
Answer: Its IC50 is 19 µM.

Question: And the selectivity ratio [6]?
Answer: The selectivity ratio was 91.

Question: What about the EC50 (Staphylococcus aureus) of the same molecule?
Answer: Its EC50 is 16 µM.

Question: And the EC50 (Enterobacter cloacae)?
Answer: The EC50 was 54 µM.

Question: And the EC50 (Escherichia coli [7])?
Answer: Its EC50 is 20 µM.

Question: What about the Activity (Escherichia coli [8]) of the same molecule?
Answer: Its Activity is “Active”.

Question: And the Activity (Escherichia coli [9])?
Answer: The Activity was “Active”.

Question: What about the Activity (Escherichia coli [10]) of the same molecule?
Answer: The Activity was “Active”.

Question: And the EC50 (Escherichia coli [11])?
Answer: Its EC50 is 0.87 µM.

Question: For `O=C(N/N=C/c1ccc([N+](=O)[O-])o1)c1ccccc1`, which selectivity ratio [1] is on record?
Answer: The selectivity ratio was greater than 48.

Question: What about the EC50 (Enterococcus faecium) of the same molecule?
Answer: The EC50 was 31 µM.

Question: And the EC50 (Pseudomonas aeruginosa)?
Answer: The EC50 was greater than 100 µM.

Question: And the EC50 (Acinetobacter baumannii)?
Answer: Its EC50 is greater than 100 µM.

Question: And the EC50 (Klebsiella pneumoniae)?
Answer: The EC50 was 36 µM.

Question: What about the CC50 [3] of the same molecule?
Answer: Its CC50 is 94 µM.

Question: And the IC50 (E. coli GroEL/ES [4])?
Answer: The IC50 was greater than 100 µM.

Question: What about the CC50 (FHC) of the same molecule?
Answer: Its CC50 is greater than 100 µM.

Question: What about the IC50 (E. coli GroEL/ES [5]) of the same molecule?
Answer: Its IC50 is 12 µM.

Question: What about the selectivity ratio [6] of the same molecule?
Answer: The selectivity ratio was 45.

Question: And the EC50 (Staphylococcus aureus)?
Answer: Its EC50 is 10 µM.

Question: And the EC50 (Enterobacter cloacae)?
Answer: Its EC50 is greater than 100 µM.

Question: What about the EC50 (Escherichia coli [11]) of the same molecule?
Answer: Its EC50 is 2.1 µM.

Question: Which results are given for `COc1ccc(C(=O)N/N=C/c2ccc([N+](=O)[O-])o2)cc1`?
Answer: EC50 (Enterococcus faecium): 22 µM; EC50 (Pseudomonas aeruginosa): > 100 µM; EC50 (Acinetobacter baumannii): > 100 µM; EC50 (Klebsiella pneumoniae): > 100 µM; CC50 [3]: 75 µM; IC50 (E. coli GroEL/ES [4]): 69 µM; CC50 (FHC): > 100 µM; IC50 (E. coli GroEL/ES [5]): 10 µM; selectivity ratio [6]: 40; EC50 (Staphylococcus aureus): 8.1 µM; EC50 (Enterobacter cloacae): > 100 µM; EC50 (Escherichia coli [11]): 1.9 µM
